Data as given in ChEMBL document CHEMBL4020827, “Targeting Multiple Effector Pathways in Pancreatic Ductal Adenocarcinoma with a G-Quadruplex-Binding Small Molecule” (J Med Chem, 2018).

Key:
MIA PaCa-2 [1] = test: Antitumor activity against human MIAPaCa2 cells xenografted in CD-1 nude mouse assessed as change in tumor volume at 15 mg/kg, iv administered twice weekly for 4 weeks measured on day 62 relative to control; format: functional
In short: (§1)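 Female CD-1 nude mice (2-3 months, 20−25 g) given 5 x 10^6 MIA PaCa-2 cells subcutaneously in right flank with Matrigel; dosing began once tumors were established (approx. 13 days, mean 0.05 cm3). Eight mice/group, IV in saline twice weekly for 28 days (8 doses) against a saline group. Tumors measured by calliper (length × width × height × π/6), with body weight. Student's t test.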

[2] = Binding affinity to 5'-FAM/3'-TAMRA labeled KRAS21 promoter G-quadruplex DNA (unknown origin) assessed as change in melting temperature at 1 uM by FRET assay
In short: (§2)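 FRET melting of FAM/TAMRA dual-labelled promoter G4 oligonucleotides, 400 nM, annealed at 95 °C for 10 min in 60 mM potassium cacodylate (pH 7.4) then cooled to RT. Ligand at 1 μM in solution with 50 mM K+. Fluorescence (ex 450–495, em 515–545 nm) read every 0.5 °C over 30–100 °C with a 30 sec hold per step. ΔTm from curve fitting; triplicate measurements.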

[3] = Toxicity in iv dosed CD-1 nude mouse assessed as death measured up to 72 hrs; format: organism-based; conditions: in vivo
In short: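 CD1 nude mice, two per group, given single IV doses in saline (10, 20, 30, 35, 40, 45, 50 and 60 mg/kg), with repeat dosing weekly. Watched for adverse effects for up to 72 h. Tolerated dose taken as highest cohort in which all mice survived without observed ill-effects.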

[4] = Binding affinity to 5'-FAM/3'-TAMRA labeled HSP90B promoter G-quadruplex DNA (unknown origin) assessed as change in melting temperature at 1 uM by FRET assay
In short: (§3)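 FRET melting with FAM/TAMRA dual-labelled oligonucleotides at 400 nM, annealed at 95 °C for 10 min in 60 mM potassium cacodylate pH 7.4 and slowly cooled. Ligand final 1 μM; solution contains 50 mM K+. Fluorescence read every 0.5 °C over 30–100 °C with 30 s hold, excitation 450–495 nm and emission 515–545 nm. ΔTm from curve fitting, triplicate measurements.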

[5] = Binding affinity to 5'-FAM/3'-TAMRA labeled BCL2 promoter G-quadruplex DNA (unknown origin) assessed as change in melting temperature at 1 uM by FRET assay; in short: as §3
[6] = Binding affinity to 5'-FAM/3'-TAMRA labeled KRAS32 promoter G-quadruplex DNA (unknown origin) assessed as change in melting temperature at 1 uM by FRET assay; in short: as §2
[7] = Selectivity index, ratio of IC50 for human WI38 cells to IC50 for human MIAPaCa2 cells; format: functional
In short: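 SRB growth-inhibition assay over 96 h with compounds dissolved in water; cells grown in 10 % FBS at 37 °C, 5% CO2. Absorbance at 540 nm as a percentage of untreated wells gives the IC50. Values are averages of >3 determinations, with the ratio taken as WI-38 IC50 over MIA PaCa-2 IC50.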

[8] = Binding affinity to 5'-FAM/3'-TAMRA labeled HSP90A promoter G-quadruplex DNA (unknown origin) assessed as change in melting temperature at 1 uM by FRET assay; in short: as §2
Homo sapiens = species: Homo sapiens; test: Binding affinity to 5'-FAM/3'-TAMRA labeled human telomeric F21T G-quadruplex DNA assessed as change in melting temperature at 1 uM by FRET assay; in short: as §3
MIA PaCa-2 [9] = test: Antitumor activity against human MIAPaCa2 cells xenografted in CD-1 nude mouse assessed as change in tumor volume at 15 mg/kg, iv administered twice weekly for 4 weeks measured on day 29 relative to control; format: functional; in short: as §1
A549 = test: Growth inhibition of human A549 cells after 96 hrs by SRB assay; format: functional, cell-based; conditions: A549, 96 h
In short: (§4)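 Cell lines kept at 37 °C, 5% CO2 in medium with 10% FBS and 2 mM L-glutamine. Compound dissolved in water, filter-sterilised, 10 mM stock diluted into media. Growth read by 96 h sulforhodamine B assay, absorbance at 540 nm. IC50 taken from mean absorbance per concentration as % of untreated wells, >3 individual determinations with standard deviations.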

[10] = Binding affinity to 5'-FAM/3'-TAMRA labeled T-loop duplex DNA (unknown origin) assessed as change in melting temperature at 1 uM by FRET assay; in short: as §3
MIA PaCa-2 [11] = test: Growth inhibition of human MIAPaCa2 cells after 96 hrs by SRB assay; format: functional, cell-based; conditions: MIA PaCa-2, 96 h; in short: as §4
[12] = Binding affinity to 5'-FAM/3'-TAMRA labeled human telomeric F21T G-quadruplex DNA by fluorescence anisotropy titration method
CAPAN-1 = test: Growth inhibition of human Capan1 cells after 96 hrs by SRB assay; format: functional, cell-based; conditions: CAPAN-1, 96 h; in short: as §4
BXPC-3 = test: Growth inhibition of human BxPC3 cells after 96 hrs by SRB assay; format: functional, cell-based; conditions: BXPC-3, 96 h; in short: as §4

## CN1CCN(CCCNc2cc3c4c(c(NCCCN5CCN(C)CC5)cc5c4c2C(=O)N(CCCN2CCOCC2)C5=O)C(=O)N(CCCN2CCOCC2)C3=O)CC1
MIA PaCa-2 [1]
  Activity: -56.7%
[2]
  ΔTm: 22.5 °C
[3]
  MTD at 72 h: 25 mg/kg
[4]
  ΔTm: 28.6 °C
[5]
  ΔTm: 26.4 °C
[6]
  ΔTm: 19.8 °C
[7]
  Ratio IC50: 21
[8]
  ΔTm: 33.1 °C
Homo sapiens
  ΔTm: 26.6 °C
MIA PaCa-2 [9]
  Activity: -66.7%
A549
  IC50: 19 nM
[10]
  ΔTm: 4.9 °C
MIA PaCa-2 [11]
  IC50: 11 nM
[12]
  Kd: 20 nM

## Nc1ccn([C@@H]2O[C@H](CO)[C@@H](O)C2(F)F)c(=O)n1 [GEMCITABINE]
MIA PaCa-2 [1]
  Activity: -61.7%
CAPAN-1
  IC50: 19 nM
BXPC-3
  IC50: 6 nM
MIA PaCa-2 [9]
  Activity: -66.7%
